# Assay results from ChEMBL document CHEMBL1153411, “Comparing anti-HIV, antibacterial, antifungal, micellar, and cytotoxic properties of tricarboxylato dendritic amphiphiles” (Bioorg Med Chem, 2009).
# Test system: Candida albicans
# Experiment: Antifungal activity against Candida albicans
# Type: functional
# Settings: not given
# Summary of the method: (§1)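 Whole-cell growth-inhibition assays against L. plantarum or C. albicans, compounds added from aqueous triethanolamine stocks. Activity expressed as MIC99, the concentration giving complete inhibition of growth. Error ±1 twofold dilution.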
row,Structure (SMILES),MIC99 [µM]
1,CCCCCCCCCCCCCCCCCCCCCCOC(=O)NC(CCC(=O)O)(CCC(=O)O)CCC(=O)O,1300
2,CCCCCCCCCCCCCCCCCCOC(=O)NC(CCC(=O)O)(CCC(=O)O)CCC(=O)O,180
3,CCCCCCCCCCCCCCCCCC(=O)NC(CCC(=O)O)(CCC(=O)O)CCC(=O)O,280
4,CCCCCCCCCCCCCCCC(=O)NC(CCC(=O)O)(CCC(=O)O)CCC(=O)O,290
5,CCCCCCCCCCCCCCCCCCCCOC(=O)NC(CCC(=O)O)(CCC(=O)O)CCC(=O)O,1400
6,CCCCCCCCCCCCCCCCCCCC(=O)NC(CCC(=O)O)(CCC(=O)O)CCC(=O)O,16
7,CCCCCCCCCCCCCC(=O)NC(CCC(=O)O)(CCC(=O)O)CCC(=O)O,610
8,CCCCCCCCCCCCCCCCOC(=O)NC(CCC(=O)O)(CCC(=O)O)CCC(=O)O,47

# Test system: not listed separately
# Experiment: Cytotoxicity against human epithelial cells by MTT assay
# Type: cell-based
# Settings: Epithelial cell
# Summary of the method: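 Same HeLa cells and same conditions as the infection assay, on a separate plate without virus. Viability measured by MTT reduction. EC50 by linear regression; SD ±10%.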
row,Structure (SMILES),EC50 [µM]
1,CCCCCCCCCCCCCCCCCCCCCCOC(=O)NC(CCC(=O)O)(CCC(=O)O)CCC(=O)O,360
2,CCCCCCCCCCCCCCCCCCOC(=O)NC(CCC(=O)O)(CCC(=O)O)CCC(=O)O,350
3,CCCCCCCCCCCCCCCC(=O)NC(CCC(=O)O)(CCC(=O)O)CCC(=O)O,940
4,CCCCCCCCCCCCCCCCCCCCOC(=O)NC(CCC(=O)O)(CCC(=O)O)CCC(=O)O,280
5,CCCCCCCCCCCCCCCCCCCC(=O)NC(CCC(=O)O)(CCC(=O)O)CCC(=O)O,340
6,CCCCCCCCCCCCCC(=O)NC(CCC(=O)O)(CCC(=O)O)CCC(=O)O,300
7,CCCCCCCCCCCCCCCCOC(=O)NC(CCC(=O)O)(CCC(=O)O)CCC(=O)O,440

# Test system: not listed separately
# Experiment: Slope of log critical micelle concentration versus chain length n in aqueous potassium hydroxide by conductivity measurement
# Settings: buffer
row,Structure (SMILES),slope of logCMC vs n
1,CCCCCCCCCCCCCCCCCC(=O)NC(CCC(=O)O)(CCC(=O)O)CCC(=O)O,-0.175
2,CCCCCCCCCCCCCCCC(=O)NC(CCC(=O)O)(CCC(=O)O)CCC(=O)O,-0.175
3,CCCCCCCCCCCCCCCCCCCC(=O)NC(CCC(=O)O)(CCC(=O)O)CCC(=O)O,-0.175
4,CCCCCCCCCCCCCC(=O)NC(CCC(=O)O)(CCC(=O)O)CCC(=O)O,-0.175

# Test system: Neisseria gonorrhoeae
# Experiment: Antibacterial activity against Neisseria gonorrhoeae ATCC 31426 after 4 days by broth microdilution method
# Type: functional
# Settings: ATCC 31426, 96 h
# Summary of the method: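 Strain ATCC 31426 from chocolate agar (1% hemoglobin) colonies, grown 4 d in GC broth at 37 °C in an anaerobic jar with CO2 generator. Cells taken up in buffered saline gelatin and allowed to settle 4 h. Broth microdilution over 6.25 mg/mL down to 0.55 µg/mL. Plates incubated 4 d at 37 °C, in triplicate. MIC is the lowest concentration giving prominent visible decrease in turbidity; ±1 twofold dilution.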
row,Structure (SMILES),MIC99 [µM]
1,CCCCCCCCCCCCCCCCCCCCCCOC(=O)NC(CCC(=O)O)(CCC(=O)O)CCC(=O)O,120
2,CCCCCCCCCCCCCCCCCCOC(=O)NC(CCC(=O)O)(CCC(=O)O)CCC(=O)O,65
3,CCCCCCCCCCCCCCCCCC(=O)NC(CCC(=O)O)(CCC(=O)O)CCC(=O)O,2700
4,CCCCCCCCCCCCCCCC(=O)NC(CCC(=O)O)(CCC(=O)O)CCC(=O)O,12000
5,CCCCCCCCCCCCCCCCCCCCOC(=O)NC(CCC(=O)O)(CCC(=O)O)CCC(=O)O,120
6,CCCCCCCCCCCCCCCCCCCC(=O)NC(CCC(=O)O)(CCC(=O)O)CCC(=O)O,130
7,CCCCCCCCCCCCCC(=O)NC(CCC(=O)O)(CCC(=O)O)CCC(=O)O,12000
8,CCCCCCCCCCCCCCCCOC(=O)NC(CCC(=O)O)(CCC(=O)O)CCC(=O)O,280

# Test system: Human immunodeficiency virus 1
# Experiment: Antiviral activity against HIV1 3B with X4 trophism infected in human HeLa cells after 2 hrs by beta-galactosidase reporter gene assay
# Type: functional, organism-based
# Settings: Human immunodeficiency virus 1, 3B
# Summary of the method: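 CD4+, LTR-driven β-galactosidase HeLa cells exposed 2 h to HIV-1 IIIB plus serial compound dilutions. Virus and compound then washed out and cells cultured 48 h in RPMI 1640/10% FBS at 37 °C, 5% CO2. Lysate β-galactosidase measured by chemiluminescence, with virus-only wells as 100% infection. EC50 by linear regression; SD ±10%.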
row,Structure (SMILES),EC50 [µM]
1,CCCCCCCCCCCCCCCCCCCCCCOC(=O)NC(CCC(=O)O)(CCC(=O)O)CCC(=O)O,110
2,CCCCCCCCCCCCCCCCCCOC(=O)NC(CCC(=O)O)(CCC(=O)O)CCC(=O)O,130
3,CCCCCCCCCCCCCCCC(=O)NC(CCC(=O)O)(CCC(=O)O)CCC(=O)O,230
4,CCCCCCCCCCCCCCCCCCCCOC(=O)NC(CCC(=O)O)(CCC(=O)O)CCC(=O)O,130
5,CCCCCCCCCCCCCCCCCCCC(=O)NC(CCC(=O)O)(CCC(=O)O)CCC(=O)O,170
6,CCCCCCCCCCCCCC(=O)NC(CCC(=O)O)(CCC(=O)O)CCC(=O)O,740
7,CCCCCCCCCCCCCCCCOC(=O)NC(CCC(=O)O)(CCC(=O)O)CCC(=O)O,170

# Test system: not listed separately
# Experiment: Critical micelle concentration in aqueous triethanalamine at pH 8.0 to 9.5 by fluorescence spectra measurement
# Settings: buffer
row,Structure (SMILES),CMC [µM]
1,CCCCCCCCCCCCCCCCCCCCCCOC(=O)NC(CCC(=O)O)(CCC(=O)O)CCC(=O)O,330
2,CCCCCCCCCCCCCCCCCCOC(=O)NC(CCC(=O)O)(CCC(=O)O)CCC(=O)O,2700
3,CCCCCCCCCCCCCCCCCC(=O)NC(CCC(=O)O)(CCC(=O)O)CCC(=O)O,11000
4,CCCCCCCCCCCCCCCC(=O)NC(CCC(=O)O)(CCC(=O)O)CCC(=O)O,18000
5,CCCCCCCCCCCCCCCCCCCCOC(=O)NC(CCC(=O)O)(CCC(=O)O)CCC(=O)O,800
6,CCCCCCCCCCCCCCCCCCCC(=O)NC(CCC(=O)O)(CCC(=O)O)CCC(=O)O,3200
7,CCCCCCCCCCCCCCCCOC(=O)NC(CCC(=O)O)(CCC(=O)O)CCC(=O)O,6400

# Test system: not listed separately
# Experiment: Safety index, ratio of EC50 for human epithelial cells to MIC99 for Candida albicans
# Type: toxicity, cell-based, Epithelial cell
# Settings: not given
row,Structure (SMILES),selectivity ratio
1,CCCCCCCCCCCCCCCCCCCC(=O)NC(CCC(=O)O)(CCC(=O)O)CCC(=O)O,21

# Test system: not listed separately
# Experiment: Safety ratio of critical micelle concentration in aqueous potassium hydroxide to MIC99 for Candida albicans
# Type: toxicity
# Settings: buffer
row,Structure (SMILES),Ratio
1,CCCCCCCCCCCCCCCCCCCC(=O)NC(CCC(=O)O)(CCC(=O)O)CCC(=O)O,2

# Test system: not listed separately
# Experiment: Safety ratio of critical micelle concentration in aqueous triethanalamine at pH 7.4 to MIC99 for Candida albicans
# Type: toxicity
# Settings: aqueous triethanolamine
row,Structure (SMILES),selectivity ratio
1,CCCCCCCCCCCCCCCCCCCC(=O)NC(CCC(=O)O)(CCC(=O)O)CCC(=O)O,10

# Test system: not listed separately
# Experiment: Critical micelle concentration in aqueous potassium hydroxide by conductivity measurement
# Type: physicochemical
# Settings: buffer
# Summary of the method: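 Measured in potassium hydroxide solutions at high pH so that only the trianion is present. Solutions stirred during conductivity measurement. CMC taken by least-squares fits of the linear portions of conductivity-versus-concentration plots on either side of the break.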
row,Structure (SMILES),CMC [µM]
1,CCCCCCCCCCCCCCCCCC(=O)NC(CCC(=O)O)(CCC(=O)O)CCC(=O)O,71
2,CCCCCCCCCCCCCCCC(=O)NC(CCC(=O)O)(CCC(=O)O)CCC(=O)O,1500
3,CCCCCCCCCCCCCCCCCCCC(=O)NC(CCC(=O)O)(CCC(=O)O)CCC(=O)O,34
4,CCCCCCCCCCCCCC(=O)NC(CCC(=O)O)(CCC(=O)O)CCC(=O)O,3500

# Test system: not listed separately
# Experiment: Critical micelle concentration in aqueous triethanalamine using drop shape analysis by surface tension measurement
# Type: physicochemical
# Settings: buffer
# Summary of the method: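 Surface tension from pendent drops on an 18-gauge needle in triethanolamine/water 0.9% (wt/vol), with solution pH 8.0–9.5. Drop kept in a cuvette holding aqueous triethanolamine to maintain humidity, and camera magnification calibrated from needle tip width. CMC from the break in surface tension versus log concentration.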
row,Structure (SMILES),CMC [µM]
1,CCCCCCCCCCCCCCCCCCCCCCOC(=O)NC(CCC(=O)O)(CCC(=O)O)CCC(=O)O,320
2,CCCCCCCCCCCCCCCCCCOC(=O)NC(CCC(=O)O)(CCC(=O)O)CCC(=O)O,2800
3,CCCCCCCCCCCCCCCCCC(=O)NC(CCC(=O)O)(CCC(=O)O)CCC(=O)O,11000
4,CCCCCCCCCCCCCCCC(=O)NC(CCC(=O)O)(CCC(=O)O)CCC(=O)O,17000
5,CCCCCCCCCCCCCCCCCCCCOC(=O)NC(CCC(=O)O)(CCC(=O)O)CCC(=O)O,500
6,CCCCCCCCCCCCCCCCCCCC(=O)NC(CCC(=O)O)(CCC(=O)O)CCC(=O)O,3000
7,CCCCCCCCCCCCCCCCOC(=O)NC(CCC(=O)O)(CCC(=O)O)CCC(=O)O,6800

# Test system: not listed separately
# Experiment: Ratio of EC50 for human HeLa cells to EC50 for HIV1 3B infected in human HeLa cells
# Settings: not given
row,Structure (SMILES),Ratio EC50
1,CCCCCCCCCCCCCCCCCCCCCCOC(=O)NC(CCC(=O)O)(CCC(=O)O)CCC(=O)O,3.3
2,CCCCCCCCCCCCCCCCCCOC(=O)NC(CCC(=O)O)(CCC(=O)O)CCC(=O)O,2.7
3,CCCCCCCCCCCCCCCC(=O)NC(CCC(=O)O)(CCC(=O)O)CCC(=O)O,4
4,CCCCCCCCCCCCCCCCCCCCOC(=O)NC(CCC(=O)O)(CCC(=O)O)CCC(=O)O,2.2
5,CCCCCCCCCCCCCCCCOC(=O)NC(CCC(=O)O)(CCC(=O)O)CCC(=O)O,2.6

# Test system: not listed separately
# Experiment: Solubility of compound in phosphate buffer at pH 7.2
# Type: physicochemical
# Settings: not given
row,Structure (SMILES),solubility [µM]
1,CCCCCCCCCCCCCCCC(=O)NC(CCC(=O)O)(CCC(=O)O)CCC(=O)O,6900

# Test system: Lactiplantibacillus plantarum
# Experiment: Antibacterial activity against Lactobacillus plantarum
# Type: functional
# Settings: not given
# Summary of the method: as §1
row,Structure (SMILES),MIC99 [µM]
1,CCCCCCCCCCCCCCCCCCCCCCOC(=O)NC(CCC(=O)O)(CCC(=O)O)CCC(=O)O,1300
2,CCCCCCCCCCCCCCCCCCOC(=O)NC(CCC(=O)O)(CCC(=O)O)CCC(=O)O,1400
3,CCCCCCCCCCCCCCCCCC(=O)NC(CCC(=O)O)(CCC(=O)O)CCC(=O)O,540
4,CCCCCCCCCCCCCCCC(=O)NC(CCC(=O)O)(CCC(=O)O)CCC(=O)O,570
5,CCCCCCCCCCCCCCCCCCCCOC(=O)NC(CCC(=O)O)(CCC(=O)O)CCC(=O)O,1400
6,CCCCCCCCCCCCCCCCCCCC(=O)NC(CCC(=O)O)(CCC(=O)O)CCC(=O)O,520
7,CCCCCCCCCCCCCC(=O)NC(CCC(=O)O)(CCC(=O)O)CCC(=O)O,610
8,CCCCCCCCCCCCCCCCOC(=O)NC(CCC(=O)O)(CCC(=O)O)CCC(=O)O,6000
